Source: ChEMBL document CHEMBL1765030, “Discovery and preclinical evaluation of a novel class of cytotoxic propynoic acid carbamoyl methyl amides (PACMAs)” (J Med Chem, 2011)
Active and inactive are the calls of the source. No cut-off for these calls is given here.

How the values were obtained:
HEY = experiment: Cytotoxicity against human HEY cells after 72 hrs by MTT assay; type: functional, cell-based
How it was run: (§1)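 Cells were attached overnight, then continuously exposed to drug for 72 h. MTT (0.5 mg/mL final) was added for 4 h at 37 °C, formazan dissolved in DMSO, and A570 read; all in triplicate. IC50 came from log(concentration) vs % cells killed. Media: RPMI-1640 for HT29, HCT116 p53+/+ and p53−/−, and HEY; DMEM for MDA-MB-435 and UMUC3; all with 10% FBS, 37 °C, 5% CO₂.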

[1] = Octanol-water distribution coefficient, log P of the compound; type: physicochemical
MDA-MB-435 [2] = experiment: Cytotoxicity against human MDA-MB-435 cells at 1 uM after 24 hrs using crystal violet staining by colony formation assay; type: functional, cell-based
How it was run: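 Cells were plated at 1000 per well, attached overnight, and exposed to 1 μM for 24 h. They were then washed and grown in fresh medium for 8–10 days until colonies formed, fixed in 1% glutaraldehyde for 30 min, and stained with 2% crystal violet for 30 min. Vehicle was DMSO.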

HCT-116 [3] = experiment: Cytotoxicity against p53 deficient human HCT116 cells […] after 72 hrs by MTT assay; type: functional, cell-based; settings: HCT-116, 72 h; how it was run: as §1
HT-29 = experiment: Cytotoxicity against human HT-29 cells after 72 hrs by MTT assay; type: functional, cell-based; settings: HT-29, 72 h; how it was run: as §1
HCT-116 [4] = experiment: Cytotoxicity against human HCT116 cells […] after 72 hrs by MTT assay; type: functional, cell-based; settings: HCT-116, 72 h; how it was run: as §1
NCI/ADR-RES = experiment: Cytotoxicity against human NCI/ADR-RES cells after 72 hrs by MTT assay; type: functional, cell-based
UMUC3 = experiment: Cytotoxicity against human UM-UC-3 cells after 72 hrs by MTT assay; type: functional, cell-based; settings: UMUC3, 72 h; how it was run: as §1
MDA-MB-435 [5] = experiment: Cytotoxicity against human MDA-MB-435 cells after 72 hrs by MTT assay; type: functional, cell-based; settings: MDA-MB-435, 72 h; how it was run: as §1
5637 = experiment: Cytotoxicity against human 5637 cells after 72 hrs by MTT assay; type: functional, cell-based; settings: Homo sapiens, 5637, 72 h
MDA-MB-435 [6] = experiment: Increase of mitochondrial superoxide accumulation in human MDA-MB-435 cells at 1.5 uM after 24 hrs by fluorescence microscopic analysis; type: functional, cell-based
How it was run: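 MDA-MB-435 cells (DMEM, 10% FBS, 37 °C, 5% CO₂) treated 24 h, then loaded with 5 μM MitoSOX Red mitochondrial superoxide indicator for 10 min at 37 °C; washed three times with HBSS to remove excess dye and viewed under a fluorescence microscope for mitochondrial superoxide staining pattern, compared with untreated cells.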

MDA-MB-435 [7] = experiment: Increase of reactive oxygen species accumulation in human MDA-MB-435 cells at IC50 to 3 times IC50 after 24 hrs by fluorescence microscopic analysis; type: functional, cell-based
MDA-MB-435 [8] = experiment: Increase of mitochondrial superoxide accumulation in human MDA-MB-435 cells at IC50 to 3 times IC50 after 24 hrs by fluorescence microscopic analysis; type: functional, cell-based
How it was run: (§2)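 Cells were drug-treated at two concentrations for 24 h, then loaded with 5 μM MitoSOX Red for 10 min at 37 °C and washed three times in HBSS. Cells were either viewed by fluorescence microscopy or trypsinized, washed twice in HBSS and read by flow cytometry; untreated cells served as control.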

MDA-MB-435 [9] = experiment: Increase of mitochondrial superoxide accumulation in human MDA-MB-435 cells at IC50 to 3 times IC50 after 24 hrs by flow cytometry; type: functional, cell-based; how it was run: as §2

| Compound | IC50 (HEY) | logP [1] | Activity (MDA-MB-435 [2]) | IC50 (HCT-116 [3]) | IC50 (HT-29) | IC50 (HCT-116 [4]) | IC50 (NCI/ADR-RES) | IC50 (UMUC3) | IC50 (MDA-MB-435 [5]) | IC50 5637 | Activity (MDA-MB-435 [6]) | Activity (MDA-MB-435 [7]) | Activity (MDA-MB-435 [8]) | Activity (MDA-MB-435 [9]) |
| --- | --- | --- | --- | --- | --- | --- | --- | --- | --- | --- | --- | --- | --- | --- |
| C#CC(=O)N(Cc1ccc2c(c1)OCO2)C(C(=O)NCc1ccccc1)c1ccccc1F (centres undefined) | > 10 µM | 3.32 | Active | > 20 µM | > 10 µM | > 10 µM | 1.3 µM | > 20 µM | > 10 µM | 2.8 µM | – | – | – | – |
| C#CC(=O)N(c1ccc(OC)cc1OC)C(C(=O)NC1CCCC1)c1cccs1 (centres undefined) | 4.1 µM | 2.26 | Active | 7 µM | 2.3 µM | 6.9 µM | 0.4 µM | > 20 µM | 1.7 µM | 1.7 µM | – | – | – | – |
| CC(=O)O[C@H]1C(=O)[C@@]2(C)[C@H]([C@H](OC(=O)c3ccccc3)[C@]3(O)C[C@H](OC(=O)[C@H](O)[C@@H](NC(=O)c4ccccc4)c4ccccc4)C(C)=C1C3(C)C)[C@]1(OC(C)=O)CO[C@@H]1C[C@@H]2O [PACLITAXEL] | – | 0.54 | Active | – | – | – | – | – | – | – | inactive | – | – | – |
| C#CC(=O)N(c1ccc(-n2cnnn2)c(C)c1)C(C(=O)NC1CCCC1)c1ccccc1 (centres undefined) | 1.9 µM | 3.54 | Active | 5.7 µM | 1.5 µM | 7.2 µM | 1 µM | 7.8 µM | 0.6 µM | 0.4 µM | – | – | – | – |
| C#CC(=O)N(c1cccc(C(F)(F)F)c1)C(C(=O)NC1CCCC1)c1ccc(F)cc1 (centres undefined) | 2.4 µM | 4.38 | Active | 6.9 µM | 4.8 µM | 7.5 µM | 0.4 µM | 8 µM | 5.2 µM | 0.5 µM | – | – | – | – |
| C#CC(=O)N(c1cccc(C(F)(F)F)c1)C(C(=O)NC1CCCCC1)c1cccs1 (centres undefined) | 5.2 µM | 3.88 | Active | 10.4 µM | 6 µM | 8.3 µM | 0.4 µM | > 20 µM | 6.9 µM | 1.6 µM | – | – | – | – |
| C#CC(=O)N(c1ccc(OC)c(OC)c1)C(C(=O)NC1CCCC1)c1cccs1 (centres undefined) | 3.4 µM | 2.26 | Active | 9.6 µM | 5.5 µM | 7.7 µM | 0.9 µM | > 20 µM | 2 µM | 2 µM | – | – | – | – |
| C#CC(=O)N(c1cccc(C(F)(F)F)c1)C(C(=O)NCc1ccccc1)c1cccs1 (centres undefined) | 7.1 µM | 3.86 | Active | 16.1 µM | 7.3 µM | 9 µM | 0.7 µM | > 20 µM | 4.2 µM | 1.2 µM | – | – | – | – |
| C#CC(=O)N(c1cc(OC)ccc1OC)C(C(=O)NC1CCCC1)c1cccs1 (centres undefined) | 1.5 µM | 2.26 | Active | 4.7 µM | 1.6 µM | 5.7 µM | 0.3 µM | 5.7 µM | 0.5 µM | 0.3 µM | – | – | – | – |
| C#CC(=O)N(c1ccccc1F)C(C(=O)NC1CCCCC1)c1ccccc1F (centres undefined) | 5.6 µM | 4.17 | Active | 10.1 µM | 7.7 µM | 11.9 µM | 0.4 µM | > 20 µM | 6.5 µM | 2.1 µM | – | – | – | – |
| C#CC(=O)N(c1cccc(OC)c1)C(C(=O)NC1CCCC1)c1cccs1 (centres undefined) | 1.9 µM | 2.55 | Active | 5.6 µM | 2.3 µM | 7.2 µM | 0.3 µM | 6.9 µM | 1.7 µM | 0.3 µM | – | – | – | – |
| CC[C@@]1(O)C(=O)OCc2c1cc1n(c2=O)Cc2cc3ccccc3nc2-1 [CAMPTOTHECIN] | – | 1.67 | – | – | – | – | – | – | – | – | – | – | – | – |
| O=C(O)c1ccccc1C1c2cc(Cl)c(O)cc2Oc2cc(O)c(Cl)cc21 | – | – | – | – | – | – | – | – | – | – | – | inactive | – | – |
| C#CC(=O)N(c1ccccc1)C(C(=O)NC1CCCCC1)c1cccs1 (centres undefined) | > 10 µM | 3.07 | Active | > 20 µM | > 10 µM | 14 µM | 1.3 µM | > 20 µM | > 10 µM | 3.5 µM | – | – | Active | Active |
| C#CC(=O)N(Cc1ccco1)C(C(=O)NC1CCCC1)c1ccccc1F (centres undefined) | 4.3 µM | 2.39 | Active | 13 µM | > 10 µM | 10.5 µM | 1.2 µM | > 20 µM | 1.7 µM | 2.9 µM | – | – | – | – |
| C#CC(=O)N(c1cc(OC)cc(OC)c1)C(C(=O)NC1CCCC1)c1ccc(OC)cc1 (centres undefined) | 2.3 µM | 2.33 | Active | > 20 µM | 2.1 µM | 15 µM | 0.3 µM | > 20 µM | 2.4 µM | 1.9 µM | – | – | – | – |
| C#CC(=O)N(c1ccc2c(c1)OCCO2)C(C(=O)NC1CCCC1)c1ccccc1 (centres undefined) | 4.1 µM | 2.62 | Active | > 20 µM | 3.2 µM | 17.3 µM | 0.3 µM | > 20 µM | 1.8 µM | 1.9 µM | – | – | – | – |
| COc1cccc2c1C(=O)c1c(O)c3c(c(O)c1C2=O)C[C@@](O)(C(=O)CO)C[C@@H]3O[C@H]1C[C@H](N)[C@H](O)[C@H](C)O1 [DOXORUBICIN] | – | -0.82 | Active | – | – | – | – | – | – | – | – | – | – | – |
| C#CC(=O)N(c1ccc2ccccc2c1)C(C(=O)NC1CCCC1)c1ccccc1 (centres undefined) | 1.7 µM | 4.11 | Active | 7.4 µM | 4.9 µM | 6.8 µM | 0.3 µM | > 20 µM | 7.3 µM | 0.5 µM | – | – | – | – |
